SKN-1 block: inhibitors of C. elegans SKN-1; C. elegans VP596 Pgst-4::GFP/RFP ratio, acrylamide-induced, 24 h; AID 624304; inhibition, % at 21.8 µM; 360,000 tested, 0.49% active;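 active = interference check ratio from 0.5 to 1.5 plus GFP to RFP signal ratio inhibition reaching or exceeding a fixed threshold, cut at about 30% in these data, passing the limit was not always enough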
CendR NRP1 mod: alters CendR peptide binding to human NRP-1. AID 602438. FAM-RPARPAR peptide binding to NRP-1, fluorescence polarization. O14786. 360,000 tested, 0.85% active. inhibition, % at 25 µM;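 active = inhibition or corrected inhibition above about 18%, plus a signal ratio from 0.5 to 1.5, limit read from the data, passing the limit was not always enough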
Target sequence (O14786 whole entry, looked up): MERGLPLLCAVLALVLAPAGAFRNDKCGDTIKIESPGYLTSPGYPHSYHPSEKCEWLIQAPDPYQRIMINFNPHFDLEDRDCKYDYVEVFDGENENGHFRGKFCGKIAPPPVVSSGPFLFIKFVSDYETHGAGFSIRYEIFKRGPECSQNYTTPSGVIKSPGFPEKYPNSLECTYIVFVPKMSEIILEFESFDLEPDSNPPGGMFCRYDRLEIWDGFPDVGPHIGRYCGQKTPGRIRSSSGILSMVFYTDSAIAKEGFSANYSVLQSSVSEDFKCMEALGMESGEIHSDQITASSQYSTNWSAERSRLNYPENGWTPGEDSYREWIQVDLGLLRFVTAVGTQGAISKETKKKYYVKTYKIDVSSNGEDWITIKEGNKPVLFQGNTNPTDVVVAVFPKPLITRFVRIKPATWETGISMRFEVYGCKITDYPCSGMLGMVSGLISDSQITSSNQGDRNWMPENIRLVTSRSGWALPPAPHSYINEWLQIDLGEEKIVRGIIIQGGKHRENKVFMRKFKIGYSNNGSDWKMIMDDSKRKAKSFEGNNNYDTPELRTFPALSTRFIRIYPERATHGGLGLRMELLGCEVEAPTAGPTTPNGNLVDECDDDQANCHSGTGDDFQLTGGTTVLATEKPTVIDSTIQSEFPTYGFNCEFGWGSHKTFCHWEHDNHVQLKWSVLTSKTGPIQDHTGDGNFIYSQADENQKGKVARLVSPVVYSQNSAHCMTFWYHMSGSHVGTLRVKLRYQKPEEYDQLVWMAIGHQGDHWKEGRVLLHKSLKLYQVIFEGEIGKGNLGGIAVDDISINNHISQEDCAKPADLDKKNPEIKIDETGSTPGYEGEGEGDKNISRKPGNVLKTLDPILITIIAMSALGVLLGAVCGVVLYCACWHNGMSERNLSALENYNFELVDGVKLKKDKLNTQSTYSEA
MT1-MMP act inh: inhibitors of human MT1-MMP activation; P50281; HT1080 RFP-PRO-GFP cells, GFP/RFP ratio fluorescence, overnight; percent of plate control window, DMSO zero; GFP/RFP ratio change, % at 20 µM; 360,000 tested, 0.061% active; AID 651647;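 active = GFP/RFP ratio change of at least 30% with cell ATP level not reduced by more than half and red fluorescence within 50% of control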
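Material – HT1080 RFP-PRO-GFP cells · Control set – DMSO wells and RFP-L50D-GFP cells · Incubation – overnight cell settling, then overnight compound exposure, 37 °C, 5% CO2 · Compound dosing – single-point 20 µM compound, 1% DMSO · Read-out – GFP/RFP fluorescence ratio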
hiPSC survival: enhancers of human iPSC single-cell survival; hiPSC single-cell survival, ATPlite luminescence; 100% = ROCK inhibitor wells, 0% = DMSO; AID 602274; 360,000 tested, 0.044% active; survival enhancement, % at 20 µM; in the data active = survival enhancement above about 18%;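 note: cells exposed to compounds for 16 hours before the ATP read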
* marks the source's active call; other numbers are inactive results. Compounds with a hit are over-represented: about 1.4% of the library has one in this group of screens.

What do the screens show for `COc1ccc([C@@H]2[C@@H](C)N(c3ccccc3)c3ccccc3C(=O)N2Cc2ccccc2)cc1`?
SKN-1 block: 12; CendR NRP1 mod: -7; MT1-MMP act inh: -9; hiPSC survival: -2

What do the screens show for `CC(=O)Nc1ccc(NC(=O)C2Cc3c(-c4cccc(F)c4)ccnc3O2)cc1` (stereo not drawn)?
SKN-1 block: 37*; CendR NRP1 mod: -5; MT1-MMP act inh: 1; hiPSC survival: 4

What do the screens show for `O=C(O)c1ccc(CSc2nnc(COc3ccccc3)o2)cc1`?
SKN-1 block: -4; CendR NRP1 mod: 22*; MT1-MMP act inh: -1; hiPSC survival: 0

How did CCC(=O)NCCCCNC(=O)CC do in these assays?
SKN-1 block: -12; CendR NRP1 mod: 33*; MT1-MMP act inh: 0; hiPSC survival: -1

Results for CN(C)c1ccc(C=C2SC(=S)NC2=O)cc1 ?
SKN-1 block: 40*; CendR NRP1 mod: 70; MT1-MMP act inh: -70; hiPSC survival: -3

How did C=CCn1c(SCc2ccc(Cl)cc2)nc2c1c(=O)[nH]c(=O)n2C do in these assays?
SKN-1 block: 5; CendR NRP1 mod: 26*; MT1-MMP act inh: 2; hiPSC survival: 3

Results for COCCCNC(=S)NNC(=O)C1CC1c1ccc(C(C)(C)C)cc1 (stereo not drawn) ?
SKN-1 block: 2; CendR NRP1 mod: 2; MT1-MMP act inh: 3; hiPSC survival: -1

Results for COc1ccc(S(=O)(=O)N2CCCC2CNC(=O)C(=O)NC2CCCCCC2)cc1 (stereo not drawn) ?
SKN-1 block: -10; CendR NRP1 mod: -3; MT1-MMP act inh: 2; hiPSC survival: 0

What do the screens show for `O=C(CCN1CCN(c2ccccc2)CC1)NNC(=O)Cc1ccccc1Cl`?
SKN-1 block: 4; CendR NRP1 mod: 37*; MT1-MMP act inh: 3; hiPSC survival: 0

How did O=C(O)c1cccc(S(=O)(=O)N2CCCC2)c1 do in these assays?
SKN-1 block: 3; CendR NRP1 mod: 4; MT1-MMP act inh: 12; hiPSC survival: 6

Results for Fc1cccc(F)c1/C=C/c1ccc2ccccc2n1 ?
SKN-1 block: 51*; CendR NRP1 mod: -3; MT1-MMP act inh: -1; hiPSC survival: -3

Results for CCn1c2ccccc2c2cc([N+](=O)[O-])ccc21 ?
SKN-1 block: 25; CendR NRP1 mod: 29*; MT1-MMP act inh: -6; hiPSC survival: -1

What do the screens show for `Brc1ccc(-c2nc(-c3ccccn3)no2)o1`?
SKN-1 block: 44*; CendR NRP1 mod: 6; MT1-MMP act inh: 0; hiPSC survival: -3

Results for O=[N+]([O-])c1ccc(-n2nncc2-c2ccc(Cl)cc2)cc1 ?
SKN-1 block: 7; CendR NRP1 mod: 1; MT1-MMP act inh: 2; hiPSC survival: 0

How did CC1(C)Cc2c(C#N)c(NCC3CCCO3)nc(-c3ccco3)c2CO1 (stereo not drawn) do in these assays?
SKN-1 block: 2; CendR NRP1 mod: -24; MT1-MMP act inh: -5; hiPSC survival: 20*

What do the screens show for `CCOc1cc2[nH]c(=S)n(Cc3ccc(C(=O)NCCN(CC)CC)cc3)c(=O)c2cc1OCC`?
SKN-1 block: 5; CendR NRP1 mod: 2; MT1-MMP act inh: 5; hiPSC survival: -1

Results for COc1ccccc1C(=O)Nc1ccc(Oc2nnc(-c3ccc(C)cc3)c3ccccc23)cc1 ?
SKN-1 block: 8; CendR NRP1 mod: -5; MT1-MMP act inh: 1; hiPSC survival: -1

How did Cc1[nH]n(-c2ccccc2)c(=S)c1C=Nc1cccc([N+](=O)[O-])c1 do in these assays?
SKN-1 block: 6; CendR NRP1 mod: 24*; MT1-MMP act inh: -10; hiPSC survival: -2

Results for CC1(c2ccc(Cl)cc2)NC(=O)N(CC(=O)Nc2ccc3c(c2)OCO3)C1=O (stereo not drawn) ?
SKN-1 block: 13; CendR NRP1 mod: 35*; MT1-MMP act inh: 4; hiPSC survival: 4

What do the screens show for `COC(=O)c1ccc(C(=O)OCc2nc3cc4ccccc4cc3[nH]2)cc1`?
SKN-1 block: 3; CendR NRP1 mod: -20; MT1-MMP act inh: 4; hiPSC survival: 4

Results for CCOC(=O)C[C@H]1c2cc(C(F)(F)F)ccc2S(=O)(=O)N1Cc1ccccc1 ?
SKN-1 block: 4; CendR NRP1 mod: 26*; MT1-MMP act inh: 7; hiPSC survival: -2

What do the screens show for `CC(=O)c1ccc(N2C(=O)[C@@H]3C(CCC(N)=O)NC4(C(=O)Nc5c4ccc(Cl)c5C)[C@@H]3C2=O)cc1` (stereo partly drawn)?
SKN-1 block: 3; CendR NRP1 mod: -13; MT1-MMP act inh: -7; hiPSC survival: 0

What do the screens show for `O=C(O)c1cc(-c2cccc3ccccc23)nc2ccccc12`?
SKN-1 block: 37*; CendR NRP1 mod: 2; MT1-MMP act inh: 1; hiPSC survival: -1

How did C(=N\N=C\c1cccs1)/c1cccs1 do in these assays?
SKN-1 block: 74*; CendR NRP1 mod: 2; MT1-MMP act inh: -6; hiPSC survival: -1

What do the screens show for `COc1ccc(CC(=O)Nc2ccc(-c3nc4cc(C)ccc4o3)c(O)c2)cc1OC`?
SKN-1 block: 35*; CendR NRP1 mod: 5; MT1-MMP act inh: 1; hiPSC survival: -2

What do the screens show for `FCCCOc1ccc(-c2nccc(-c3ccccn3)n2)cc1`?
SKN-1 block: 66*; CendR NRP1 mod: 21*; MT1-MMP act inh: -1; hiPSC survival: 0

Results for CCn1cc(/C=C(\NC(=O)c2ccccc2F)C(=O)NCCCN2CCOCC2)c2ccccc21 ?
SKN-1 block: -2; CendR NRP1 mod: 7; MT1-MMP act inh: -2; hiPSC survival: 0

How did COc1c(Cl)cnn(-c2ccc(C)cc2)c1=O do in these assays?
SKN-1 block: -6; CendR NRP1 mod: 0; MT1-MMP act inh: -2; hiPSC survival: 27*

How did CC1(C(=O)NS(=O)(=O)c2ccccc2C(F)(F)F)CCN1C(=O)C1CCCCC1 (stereo not drawn) do in these assays?
SKN-1 block: -3; CendR NRP1 mod: -12; MT1-MMP act inh: 1; hiPSC survival: 0

How did Cc1ccc(S(=O)(=O)N2CCC(=O)N(C(COCc3cccc(C(F)(F)F)c3)C(C)C)CC2)cc1 (stereo not drawn) do in these assays?
SKN-1 block: -7; CendR NRP1 mod: 23*; MT1-MMP act inh: -11; hiPSC survival: 1

Results for Cc1cccc(Nc2nnc(SCC(=O)Nc3cccc(S(=O)(=O)N4CCCCC4)c3)s2)c1 ?
SKN-1 block: -2; CendR NRP1 mod: -6; MT1-MMP act inh: -6; hiPSC survival: -1

What do the screens show for `Cn1cc(Cc2ccc(C(=O)NC34CC5CC(CC(C5)C3)C4)cn2)c2ccccc21`?
SKN-1 block: 9; CendR NRP1 mod: 3; MT1-MMP act inh: 2; hiPSC survival: -1

How did COc1ccccc1C(=O)COC(=O)/C=C/c1ccccc1 do in these assays?
SKN-1 block: 7; CendR NRP1 mod: 4; MT1-MMP act inh: 3; hiPSC survival: 0

Results for Cc1nnc(SCC(=O)NC(C)(C)C)n1NCc1ccc(N(C)C)cc1 ?
SKN-1 block: 9; CendR NRP1 mod: 0; MT1-MMP act inh: -2; hiPSC survival: 0

From PubChem BioAssay
